Source: ChEMBL document CHEMBL5715960, “Epigenetic Co-Deregulation of EZH2/TET1 is a Senescence-Countering, Actionable Vulnerability in Triple-Negative Breast Cancer” (Theranostics, 2019)
Activity calls are given as the source filed them. The rule behind the calls is not given here.

Legend:
MDA-MB-436 [1] = assay: Antiproliferative activity in human MDA-MB-436 cells assessed as increase in SA-beta-gal positive cells at 2 uM for 5 days by SA-beta-gal staining analysis; format: functional, cell-based; settings: time 5.0 day
Method in brief: (§1)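 GSK343 2 µM or DMSO for 5 days, then chromogenic SA-β-gal staining and counting of positive cells. Triplicate; mean ± SD.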

MDA-MB-436 [2] = assay: Effect on […] in human MDA-MB-436 cells assessed as repression in TET1 promoter H3K27me3 by ChiP-qPCR analysis; format: functional, cell-based
Method in brief: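 ChIP-qPCR on MDA-MB-231 and MDA-MB-436 cells exposed to GSK343 or DMSO. Chromatin pulled down with anti-H3K27me3 antibody and amplified with primers specific for the TET1 promoter. Input (no immunoprecipitation) serves as internal control and anti-IgG as negative control. Mean ± SD, triplicate unless stated.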

MDA-MB-436 [3] = assay: Downregulation of EZH2 in human MDA-MB-436 cells at 2 uM for 2 days by immunoblot analysis; format: functional, cell-based; settings: time 2.0 day
MDA-MB-231 [4] = assay: Effect on human MDA-MB-231 cells assessed as decrease in H3K27me3 level at 2 uM in presence of adriamycin by immunoblot analysis; format: functional, cell-based
Method in brief: (§2)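 Immunoblot of MDA-MB-231 and MCF7 lysates after 0.005 µg/ml adriamycin with or without 2 µM GSK343, or DMSO. α-Tubulin and total H3 used as loading controls.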

MDA-MB-231 [5] = assay: Downregulation of EZH2 transcription in human MDA-MB-231 cells at 2 uM for 2 days by immunoblot analysis; format: functional, cell-based; settings: time 2.0 day
BT-474 [6] = assay: Cytotoxicity against human BT-474 cells at 0.5 to 2 uM for 2 days by Guava viacount assay; format: toxicity, cell-based; settings: bt-474, 48 h, dose 0.5-2 µM, time 2 day
Method in brief: (§3)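 Cells plated at 2 × 10^4 (24-well) or 1 × 10^5 (12-well), exposed to a range of GSK343 concentrations for 2 days against DMSO solvent control; cell number and viability read by Guava ViaCount flow cytometry, relative to DMSO. Triplicate; mean ± SD.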

MDA-MB-231 [7] = assay: Upregulation of TET1 in human MDA-MB-231 cells at 2 uM for 2 days by immunoblot analysis; format: functional, cell-based; settings: time 2.0 day
MDA-MB-453 = assay: Antiproliferative activity against human MDA-MB-453 cells at 0.5 to 2 uM for 2 days by Guava viacount assay; format: functional, cell-based; settings: dose 0.5-2 µM, time 2.0 day; method in brief: as §3
MDA-MB-231 [8] = assay: Antiproliferative activity in human MDA-MB-231 cells assessed as increase in C12FDG based fluorescent SA-beta-gal positive cells at 2 uM in presence of adriamycin by FACS analysis; format: functional, cell-based
Method in brief: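 Cells given 0.005 µg/ml adriamycin with or without 2 µM GSK343, or DMSO; SA-β-gal activity detected with C12FDG fluorescent substrate by flow cytometry, reported as percent positive cells. Mean ± SD.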

MDA-MB-231 [9] = assay: Antiproliferative activity against human MDA-MB-231 cells assessed as downregulation of cyclin A by immunoblot analysis; format: functional, cell-based
Method in brief: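 Cells exposed to GSK343 at 2 µM (standard level unless stated otherwise), lysed and immunoblotted; α-tubulin and total H3 as loading controls.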

MCF7 [10] = assay: Cytotoxicity against human MCF7 cells assessed as increase in cell death at 10 uM for 2 days by Guava viacount assay; format: toxicity, cell-based; settings: mcf7, 48 h, time 2 day; method in brief: as §3
MCF7 [11] = assay: Effect on human MCF7 cells assessed as increase in global 5hmc level by dot analysis; format: functional, cell-based
Method in brief: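 Global 5hmC measured by dot blot on genomic DNA from cells given GSK343 or carrying EZH2 knock-down, with DMSO or scrambled shRNA as controls. DNA denatured in 0.1 M NaOH at 99 °C for 5 min, then neutralized with ammonium sulfate pH 7.0. 5 µg spotted, UV-crosslinked, probed with anti-5hmC for 1 h at room temperature, ECL detection, dot intensity quantified. Mean ± SD.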

MDA-MB-231 [12] = assay: Effect on human MDA-MB-231 cells assessed as increase in TET1 transcription by qRT-PCR analysis; format: functional, cell-based
Method in brief: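 qRT-PCR of TET1, TET2 and TET3 transcripts in breast cancer cells exposed to GSK343 (2 µM unless otherwise indicated), shown relative to DMSO-treated cells. Mean ± SD, triplicate unless stated.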

MDA-MB-436 [13] = assay: Downregulation of EZH2 protein expression in human MDA-MB-436 cells at 2 uM for 2 days by immunoblot analysis; format: functional, cell-based; settings: time 2.0 day
MDA-MB-436 [14] = assay: Induction of apoptosis in human MDA-MB-436 cells xenografted in Crl:NU-Foxn1-nu/nu mouse assessed as apoptotic cells in tumor administered at 5 mg/kg, ip in presence of adriamycin treated for 21 days by TUNEL staining analysis; format: functional, organism-based; settings: time 21.0 day
Method in brief: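 TUNEL staining of xenograft tumor sections. Dosing started when tumors reached about 50 mm3: twice-weekly intraperitoneal GSK343 5 mg/kg, adriamycin 1 mg/kg, the combination, or DMSO solvent control, for 21 days.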

MDA-MB-231 [15] = assay: Antiproliferative activity in human MDA-MB-231 cells assessed as increase in SA-beta-gal positive cells at 2 uM for 5 days by SA-beta-gal staining analysis; format: functional, cell-based; settings: time 5.0 day; method in brief: as §1
MDA-MB-231 [16] = assay: Effect on human MDA-MB-231 cells expressing shTET1 assessed as increase in p21 cascade by immunoblot analysis; format: functional, cell-based
MDA-MB-436 [17] = assay: Effect on human MDA-MB-436 cells expressing shTET1 assessed as increase in p21 cascade by immunoblot analysis; format: functional, cell-based
MDA-MB-436 [18] = assay: Antitumor activity against human MDA-MB-436 cells xenografted in Crl:NU-Foxn1-nu/nu mouse assessed as reduction in tumor administered at 5 mg/kg, ip in presence of adriamycin treated for 21 days; format: functional, organism-based; settings: time 21.0 day
MCF7 [19] = assay: Induction of cell cycle arrest in human MCF7 cells assessed as accumulation of cells at G1 phase measured at 2 uM by BrdU/PI staining based flow cytometric analysis (reference value: 65.2%); format: functional
BT-474 [20] = assay: Induction of cell cycle arrest in human BT-474 cells assessed as accumulation of cells at S phase measured at 2 uM by BrdU/PI staining based flow cytometric analysis (reference value: 28.6%); format: functional
SK-BR-3 = assay: Antiproliferative activity in human SK-BR-3 cells assessed as increase in SA-beta-gal positive cells at 2 uM for 5 days by SA-beta-gal staining analysis; format: toxicity, cell-based; settings: sk-br-3, 120 h, time 5 day; method in brief: as §1
MCF7 [21] = assay: Effect on human MCF7 cells assessed as decrease in H3K27me3 level at 2 uM in presence of adriamycin by immunoblot analysis; format: functional, cell-based; method in brief: as §2
BT-474 [22] = assay: Antiproliferative activity in human BT-474 cells assessed as increase in SA-beta-gal positive cells at 2 uM for 5 days by SA-beta-gal staining analysis; format: toxicity, cell-based; settings: bt-474, 120 h, time 5 day; method in brief: as §1
MDA-MB-231 [23] = assay: Effect on human MDA-MB-231 cells expressing shTET1 assessed as increase in p53 cascade by immunoblot analysis; format: functional, cell-based
MDA-MB-436 [24] = assay: Induction of apoptosis in human MDA-MB-436 cells assessed as decrease in accumulation of cells at S phase in presence of adriamycin by BrdU/PI-based cell cycle analysis; format: functional
Method in brief: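 Cell cycle by BrdU/PI staining and flow cytometry, giving G1, S and G2 fractions. Cells received 0.005 µg/ml adriamycin with or without 2 µM GSK343, or DMSO. Mean ± SD.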

Structure (SMILES): CCCc1cc(C)[nH]c(=O)c1CNC(=O)c1cc(-c2ccnc(N3CCN(C)CC3)c2)cc2c1cnn2C(C)C
- Activity (MDA-MB-436 [1]): Active
- Activity (MDA-MB-436 [2]): Active
- Activity (MDA-MB-436 [3]): Active
- Activity (MDA-MB-231 [4]): Active
- Activity (MDA-MB-231 [5]): Active
- Activity (BT-474 [6]): Non-Toxic
- Activity (MDA-MB-231 [7]): Active
- Activity (MDA-MB-453): Active
- Activity (MDA-MB-231 [8]): Active
- Activity (MDA-MB-231 [9]): Active
- Activity (MCF7 [10]): Non-Toxic
- Activity (MCF7 [11]): inactive
- Activity (MDA-MB-231 [12]): Active
- Activity (MDA-MB-436 [13]): Active
- Activity (MDA-MB-436 [14]): Active
- Activity (MDA-MB-231 [15]): Active
- Activity (MDA-MB-231 [16]): inactive
- Activity (MDA-MB-436 [17]): inactive
- Activity (MDA-MB-436 [18]): Active
- Activity (MCF7 [19]): 66.1%
- Activity (BT-474 [20]): 26.8%
- Activity (SK-BR-3): Non-Toxic
- Activity (MCF7 [21]): inactive
- Activity (BT-474 [22]): Non-Toxic
- Activity (MDA-MB-231 [23]): inactive
- Activity (MDA-MB-436 [24]): Active
